In test [1] the target is T1, Sphingosine kinase 2 (Homo sapiens) (UniProt Q9NRA0).
T1 sequence (whole entry): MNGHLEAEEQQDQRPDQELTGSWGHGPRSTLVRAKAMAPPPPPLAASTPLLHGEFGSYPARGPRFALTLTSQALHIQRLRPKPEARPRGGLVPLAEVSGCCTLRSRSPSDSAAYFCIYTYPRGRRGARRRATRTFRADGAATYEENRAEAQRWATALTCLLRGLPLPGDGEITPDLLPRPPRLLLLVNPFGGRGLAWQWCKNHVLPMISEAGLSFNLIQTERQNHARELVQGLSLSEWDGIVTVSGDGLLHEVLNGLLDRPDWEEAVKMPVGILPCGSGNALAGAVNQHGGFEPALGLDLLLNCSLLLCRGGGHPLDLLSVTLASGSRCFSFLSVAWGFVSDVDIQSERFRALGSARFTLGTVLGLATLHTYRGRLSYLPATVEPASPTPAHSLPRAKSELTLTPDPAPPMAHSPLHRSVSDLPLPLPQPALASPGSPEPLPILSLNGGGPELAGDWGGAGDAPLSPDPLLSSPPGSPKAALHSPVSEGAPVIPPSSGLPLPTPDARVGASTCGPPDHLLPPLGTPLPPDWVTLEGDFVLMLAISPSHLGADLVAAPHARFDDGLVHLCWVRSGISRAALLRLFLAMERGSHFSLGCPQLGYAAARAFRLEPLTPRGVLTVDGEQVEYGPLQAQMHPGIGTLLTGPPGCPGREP
Nature of the test: Inhibition of human recombinant SphK2 remaining enzyme activity at 1 uM using sphingosine as substrate incubated for 20 mins by scintillation counting analysis in presence of [gamma-32P]ATP.

In another test the target is T2, Sphingosine kinase 2 (Homo sapiens, UniProt Q9NRA0).
T2 sequence (Q9NRA0 whole entry): T1 sequence (whole entry)
Nature of the test: Inhibition of human recombinant SphK2 using sphingosine as substrate incubated for 20 mins by scintillation counting analysis in presence of [gamma-32P]ATP.

The species named for the next test is Homo sapiens. Nature of the test: Selectivity ratio of Ki for human recombinant SphK1 to Ki for human recombinant SphK2. In outline: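 Recombinant human SphK1 and SphK2. Inhibitory constants came from kinetic analysis of S1P production, with sphingosine concentration varied and ATP held at a fixed concentration, run with and without inhibitor. Selectivity was taken as the ratio of the two enzymes' constants.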

A further test concerns the target Sphingosine kinase 1 (Homo sapiens, UniProt Q9NYA1). Description: Inhibition of human recombinant SphK1 using sphingosine as substrate incubated for 20 mins by scintillation counting analysis in presence of [gamma-32P]ATP.

Sphingosine kinase 1, sequence (Q9NYA1 whole entry): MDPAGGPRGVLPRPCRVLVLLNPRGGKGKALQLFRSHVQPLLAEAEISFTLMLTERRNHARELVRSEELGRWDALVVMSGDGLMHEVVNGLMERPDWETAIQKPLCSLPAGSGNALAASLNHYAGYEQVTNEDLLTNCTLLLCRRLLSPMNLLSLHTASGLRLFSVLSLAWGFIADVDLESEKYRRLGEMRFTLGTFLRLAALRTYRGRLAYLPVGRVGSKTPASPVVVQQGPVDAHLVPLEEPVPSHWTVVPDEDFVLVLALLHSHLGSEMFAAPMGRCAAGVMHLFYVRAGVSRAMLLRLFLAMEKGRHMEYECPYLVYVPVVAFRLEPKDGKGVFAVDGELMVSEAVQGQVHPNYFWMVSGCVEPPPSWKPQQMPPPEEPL

With `N=C(N)N1CCC[C@H]1c1nc(-c2ccc3cc(OCc4cccc(Br)c4)ccc3c2)no1`, in test [1], the Activity is 49%.

For `N=C(N)N1CCC[C@H]1c1nc(-c2ccc3cc(OCC(=O)c4ccc(C(F)(F)F)cc4)ccc3c2)no1`, the Activity in test [1] amounted to 65%.

Regarding `N=C(N)N1CCC[C@H]1c1nc(-c2ccc3cc(OCc4ccc(C(F)(F)F)cc4)ccc3c2)no1`, on Sphingosine kinase 2, the inhibition constant Ki came to 1020 nM. Also, the Activity in test [1] was 42%.

On to `Cc1ccc(COc2ccc3cc(-c4noc([C@@H]5CCCN5C(=N)N)n4)ccc3c2)cc1`, for which the Activity in test [1] is 94%.

As for `N=C(N)N1CCC[C@H]1c1nc(-c2ccc3cc(OCCc4ccc(C(F)(F)F)cc4)ccc3c2)no1`, the Activity in test [1] turned out to be 30%.

Consider `CCCCOc1ccc2cc(-c3noc([C@@H]4CCCN4C(=N)N)n3)ccc2c1`, for which, in test [1], the Activity was 69%.

In the case of `CCCCCCOc1ccc2cc(-c3noc([C@@H]4CCCN4C(=N)N)n3)ccc2c1`, the Ki on Sphingosine kinase 2 is 3800 nM; at Sphingosine kinase 1, more than 10000 nM. Besides, the Ratio Ki in the test filed under Homo sapiens was more than 2.6. Moreover, in test [1], the Activity was 64%.

Take `COCCCOc1ccc2cc(-c3noc([C@@H]4CCCN4C(=N)N)n3)ccc2c1`: the Activity in test [1] is 109%.

`N=C(N)N1CCC[C@H]1c1nc(-c2ccc3cc(OCc4ccc(Br)cc4)ccc3c2)no1`: the Activity in test [1] turned out to be 35%.

With `N=C(N)N1CCC[C@H]1c1nc(-c2ccc3cc(OCc4cccc(Cl)c4)ccc3c2)no1`, in test [1], the Activity came to 46%.

For the molecule `N=C(N)N1CCC[C@H]1c1nc(-c2ccc3cc(OCc4ccc(Cl)cc4)ccc3c2)no1`, in test [1], the Activity was 56%.

With `CC(C)COc1ccc2cc(-c3noc([C@@H]4[C@@H](O)CCN4C(=N)N)n3)ccc2c1`, the results for the Ki at Sphingosine kinase 2 and at Sphingosine kinase 1 were 980 nM and 930 nM, respectively. In addition, the Ratio Ki in the test filed under Homo sapiens is 0.9. Moreover, the Activity in test [1] stood at 53%.

With `CC(C)COc1ccc2cc(-c3noc([C@@H]4CCCN4C(=N)N)n3)ccc2c1`, the Activity in test [1] was determined as 74%.

As to `N=C(N)N1CCC[C@H]1c1nc(-c2ccc3cc(OCC(=O)c4ccc(-c5ccccc5)cc4)ccc3c2)no1`, the Activity in test [1] worked out at 77%.

Turning to `N=C(N)N1CCC[C@H]1c1nc(-c2ccc3cc(OCC4CCCC4)ccc3c2)no1`, in test [1], the Activity was determined as 57%.

Regarding `N=C(N)N1CCC[C@H]1c1nc(-c2ccc3cc(OCc4cccc(C(F)(F)F)c4)ccc3c2)no1`, the Activity in test [1] turned out to be 81%.

Take `N=C(N)N1CCC[C@H]1c1nc(-c2ccc3cc(O)ccc3c2)no1`: the Activity in test [1] came out at 106%.

In the case of `CCCCCCCOc1ccc2cc(-c3noc([C@@H]4CCCN4C(=N)N)n3)ccc2c1`, the Activity in test [1] came out at 83%.

Turning to `N=C(N)N1CCC[C@H]1c1nc(-c2ccc3cc(OCCc4ccccc4C(F)(F)F)ccc3c2)no1`, the Activity in test [1] was found to be 47%.

Regarding `CC1(C)CCC(C)(C)c2cc(COc3ccc4cc(-c5noc([C@@H]6CCCN6C(=N)N)n5)ccc4c3)ccc21`, the Activity in test [1] is 104%.

On to `N=C(N)N1CCC[C@H]1c1nc(-c2ccc3cc(OCCc4cccc(C(F)(F)F)c4)ccc3c2)no1`, for which the Activity in test [1] amounted to 34%.

In the case of `Cc1ccc(S(=O)(=O)Oc2ccc3cc(-c4noc([C@@H]5CCCN5C(=N)N)n4)ccc3c2)cc1`, in test [1], the Activity was 89%.

`N=C(N)N1CCC[C@H]1c1nc(-c2ccc3cc(OCc4ccccc4)ccc3c2)no1`: the Activity in test [1] was found to be 97%.

As for `N=C(N)N1CCC[C@H]1c1nc(-c2ccc3cc(OCC(=O)c4ccccc4)ccc3c2)no1`, the Activity in test [1] was 103%.

In the case of `N#Cc1ccc(COc2ccc3cc(-c4noc([C@@H]5CCCN5C(=N)N)n4)ccc3c2)cc1`, in test [1], the Activity came to 43%.

In the case of `N=C(N)N1CCC[C@H]1c1nc(-c2ccc3cc(OCc4ccc(-c5ccccc5)cc4)ccc3c2)no1`, the Activity in test [1] was determined as 51%.

In the case of `COCCOc1ccc2cc(-c3noc([C@@H]4CCCN4C(=N)N)n3)ccc2c1`, in test [1], the Activity was 118%.

On to `CCCCCCCCc1ccc(-c2noc([C@@H]3CCCN3C(=N)N)n2)cc1`, for which the Ki on Sphingosine kinase 2 is 1400 nM. Besides, the Activity in test [1] is 61%.

`CCCCCOc1ccc2cc(-c3noc([C@@H]4CCCN4C(=N)N)n3)ccc2c1`: the inhibitory constant (Ki) on Sphingosine kinase 2 is 980 nM; on Sphingosine kinase 1, 7200 nM. Besides, the Ratio Ki in the test filed under Homo sapiens came to 7.3. In addition, the Activity in test [1] was 51%.

`CCCCCOc1ccc2cc(-c3noc([C@@H]4[C@@H](O)CCN4C(=N)N)n3)ccc2c1`: the results for the inhibitory constant (Ki) on Sphingosine kinase 2 and at Sphingosine kinase 1 were 900 nM and 730 nM, respectively. In addition, the Ratio Ki in the test listed under Homo sapiens came to 0.8. Besides, the Activity in test [1] was 46%.

The values above are taken from ChEMBL document CHEMBL3813677, “Structure-Activity Relationship Studies and Molecular Modeling of Naphthalene-Based Sphingosine Kinase 2 Inhibitors” (ACS Med Chem Lett, 2016).
